Screening results deposited in PubChem BioAssay by several laboratories.
An excerpt weighted towards active compounds, which were near 2.6% of everything screened.
SENP1 FRET inh = SENP1 (human) catalytic domain inhibition; Q9P0U3; inhibition, % at 10 µM; AID 624204; actives 0.21% (n = 360,000); recombinant SENP1 catalytic domain, CyPet-SUMO1-YPet FRET cleavage;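 active means inhibition at least 30% at 10 µM, raw YFP signal under a set limit, fluorescence ratio 0.5 to 1.5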
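Controls: no-enzyme wells low, DMSO-plus-enzyme wells high control. Test system: human recombinant His6-tagged SENP1 catalytic domain enzyme. Reagent: SFCypet-SUMO1-SFYpet FRET protein substrate, 25 nM final. Doses: one dose per compound, 10 µM, 0.5% DMSO. Detection: FRET, CFP and YFP emission. Timing: 50 min reaction at room temperature.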
SENP8 block-1 = inhibitors of human SENP8 protease | Q96LD8 | recombinant SENP8, Nedd8 substrate fluorescence | inhibition, % at 20 µM | actives 0.64% (n = 360,000); in the data active means inhibition mostly above about 40%, no sharp cut-off; inactive means mostly below about 27%
SENP8 block-2 = inhibitors of human SENP8 protease; Q96LD8; purified SENP8, Z-RLRGG-aminoluciferin cleavage, luminescence; inhibition, % at 10 µM; actives 1.2% (n = 330,000); AID 2540; in the data active means inhibition above about 50%
SENP6 block = inhibitors of human SENP6 protease | Recombinant SENP6 catalytic domain, aminoluciferin luminescence | inhibition, % at 10 µM | actives 1.8% (n = 330,000);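 active means inhibition above about 50% at the single tested dose, limit read from the data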
Target sequence (Q9GZR1 628-1112 limits assumed): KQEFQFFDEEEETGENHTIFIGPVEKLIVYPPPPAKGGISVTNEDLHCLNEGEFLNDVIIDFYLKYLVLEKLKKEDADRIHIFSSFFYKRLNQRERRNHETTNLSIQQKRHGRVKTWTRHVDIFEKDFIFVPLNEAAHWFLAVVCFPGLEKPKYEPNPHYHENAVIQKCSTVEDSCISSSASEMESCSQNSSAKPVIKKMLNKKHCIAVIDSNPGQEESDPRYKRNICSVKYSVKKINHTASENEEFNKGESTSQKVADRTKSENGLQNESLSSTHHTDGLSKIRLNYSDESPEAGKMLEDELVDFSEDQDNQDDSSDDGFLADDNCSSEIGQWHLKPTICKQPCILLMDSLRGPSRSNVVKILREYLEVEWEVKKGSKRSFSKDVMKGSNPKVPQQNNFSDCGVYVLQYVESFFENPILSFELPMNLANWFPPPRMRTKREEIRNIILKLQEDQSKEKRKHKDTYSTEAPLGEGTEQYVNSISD
SENP7 inh = inhibitors of human SENP7 protease. actives 1.5% (n = 330,000). AID 434973. inhibition, % at 5 µM. Q9BQF6. recombinant SENP7, Z-RLRGG-aminoluciferin luminescence, 40 min;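 active means inhibition above about 50% at the single test dose, limit read from the data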
Platelet DG rel = modulates dense granule release in human platelets; human platelet-rich plasma, SFLLRN dense granule ATP release, luminescence; inhibition, %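 (compounds screened at 7.5 µM in platelet-rich plasma)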; actives 0.22% (n = 300,000);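 active means mean replicate score, as percent of positive control, at or above 50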
SENP8 confirm = confirmation of human SENP8 protease inhibitors; shares compounds with SENP7 inh; Recombinant SENP8, Z-RLRGG-aminoluciferin luminescence, 60 min; inhibition, % at 12.5 µM; actives 40% (n = 6,200);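 active means mean inhibition across replicates above about 50%, limit read from the data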
SENP6 confirm = human SENP6 inhibition, confirmed; inhibition, % at 12.5 µM; recombinant SENP6, Z-RLRGG-aminoluciferin luminescence; actives 58% (n = 6,200); shares compounds with SENP7 inh
SENP7 confirm = human SENP7 inhibition, confirmed; shares compounds with SENP7 inh; recombinant SENP7, Z-RLRGG-aminoluciferin luminescence, 40 min; inhibition, % at 12.5 µM; actives 69% (n = 6,200)
Casp3 select = caspase-3 inhibition (SENP selectivity assay) | shares compounds with SENP7 inh | purified caspase-3, Z-DEVD-aminoluciferin luminescence, 60 min | inhibition, % at 12.5 µM | actives 60% (n = 6,200);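 active means mean inhibition above about 50%, limit read from the data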
Target sequence (P42574 28-227 limits assumed): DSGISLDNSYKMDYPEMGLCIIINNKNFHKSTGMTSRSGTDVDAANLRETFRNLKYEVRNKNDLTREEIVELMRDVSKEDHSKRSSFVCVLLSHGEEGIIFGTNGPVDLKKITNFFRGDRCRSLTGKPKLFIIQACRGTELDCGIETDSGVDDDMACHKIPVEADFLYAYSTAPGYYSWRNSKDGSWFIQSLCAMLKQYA
SENP luc ctr = luminescence interference (SENP counter-screen) | actives 39% (n = 6,200) | AID 488919 | Pre-incubated SENP8/Z-RLRGG-aminoluciferin, luciferase luminescence interference | inhibition, % at 12.5 µM | shares compounds with SENP7 inh;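 active means mean inhibition above about 50% when retested at one dose, limit read from the data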
Of the large screens only hits and unclear results are named; the others gave an inactive call (follow-up assays come after a bar, where shown).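 How the source made its calls, unless noted: active means mean inhibition above about 50% in the one-dose retest (limit read from the data); inactive means the rest.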

Cc1oc2ccc(OCc3ccccc3Cl)cc2c1C(=O)O	SENP6 block 62 | SENP8 confirm inactive | SENP6 confirm inactive | SENP7 confirm 51 | Casp3 select 55 | SENP luc ctr inactive
Cc1ccnc(NC(=O)Nc2cccc(F)c2)c1	SENP8 block-2 73.3, SENP6 block 93.1, SENP7 inh 93.8 | SENP8 confirm 56.2 | SENP6 confirm 71.7 | SENP7 confirm 89.4 | Casp3 select 72.5 | SENP luc ctr inactive
CCCCN(C(=O)c1cccc(S(=O)(=O)N(CC)c2ccccc2)c1)c1c(N)n(CCCC)c(=O)[nH]c1=O	none (no result: SENP8 block-2, SENP6 block, SENP7 inh, Platelet DG rel)
NS(=O)(=O)c1ccc(S(=O)(=O)N2CCN(C3CCCC3)CC2)cc1	none
Cc1cn([C@H]2C[C@H](O)[C@@H](CCC(=O)NCCc3cnc[nH]3)O2)c(=O)[nH]c1=O	none (no result: SENP8 block-2, SENP6 block, SENP7 inh, Platelet DG rel)
O=C(CC(c1cccs1)S(=O)(=O)c1ccccc1)c1ccc(F)cc1 (centres undefined)	SENP6 block 52 | SENP8 confirm inactive | SENP6 confirm inactive | SENP7 confirm inactive | Casp3 select inactive | SENP luc ctr inactive
O=C1C(=O)N(C2CCS(=O)(=O)C2)C(c2cccc(O)c2)/C1=C(/O)c1ccc(Cl)cc1 (centres undefined)	none
CC1CCN(C(=O)CCC(=O)Nc2nnc(C3CCCCC3)s2)CC1	none
Cc1cccc(Nc2ccc([N+](=O)[O-])cn2)c1	none
COc1ccc(NC(=O)c2cccc(S(=O)(=O)N3CCOCC3)c2)cc1	none
Oc1ccccc1C=NCCCCCCN=Cc1ccccc1O	SENP8 block-2 58.6, SENP6 block 69.3 | SENP8 confirm inactive | SENP6 confirm inactive | SENP7 confirm inactive | Casp3 select inactive | SENP luc ctr inactive
COc1ccc(/C(N)=N/OC(=O)Cc2cccs2)cc1	SENP6 block 50.8 | SENP8 confirm inactive | SENP6 confirm inactive | SENP7 confirm 67.3 | Casp3 select inactive | SENP luc ctr inactive
COC(=O)c1ccc2c(c1O)C(=O)c1ccccc1C2=O	SENP6 block 71 | SENP8 confirm inactive | SENP6 confirm 55 | SENP7 confirm 66 | Casp3 select 74 | SENP luc ctr inactive
COc1cccc(C(=O)Oc2ccc3ccc(O)cc3c2)c1	SENP6 block 68.7 (no result: SENP1 FRET inh, SENP8 block-1) | SENP8 confirm inactive | SENP6 confirm 63.6 | SENP7 confirm 80.0 | Casp3 select inactive | SENP luc ctr inactive
COc1ccc(C=C2C(=O)OC(C)(C)OC2=O)cc1OC	none
Cc1ccccc1C(=O)Oc1ccc2ccc(O)cc2c1	SENP8 block-2 59.1, SENP6 block 72.9, SENP7 inh 58.5 | SENP8 confirm inactive | SENP6 confirm 76.0 | SENP7 confirm 84.5 | Casp3 select inactive | SENP luc ctr inactive
CC(C)(C)c1ccc(/C=N/NC(=O)c2ccccn2)cc1	SENP8 block-2 58.6, SENP7 inh 79.3 | SENP8 confirm inactive | SENP6 confirm inactive | SENP7 confirm inactive | Casp3 select inactive | SENP luc ctr inactive
O=C(CN1C(=O)NC2(CCCCC2)C1=O)Nc1ccc(Cl)cc1	none (no result: Platelet DG rel)
O=c1c2ccccc2cnn1-c1ccc2ccccc2c1	SENP8 block-2 67, SENP6 block 88, SENP7 inh 82 | SENP8 confirm 53 | SENP6 confirm 77 | SENP7 confirm 94 | Casp3 select 80 | SENP luc ctr inactive
COc1ccccc1CNC(=O)c1ccc(OC(C)C)cc1	none
CCOC(=O)N=S(N)(=O)c1ccc(Cl)cc1 (centres undefined)	SENP8 block-2 51 | SENP8 confirm inactive | SENP6 confirm inactive | SENP7 confirm inactive | Casp3 select inactive | SENP luc ctr inactive
Cc1nc(NS(=O)(=O)c2ccccc2)sc1NC(=O)OC(C)C	SENP7 inh 98 | SENP8 confirm inactive | SENP6 confirm inactive | SENP7 confirm inactive | Casp3 select inactive | SENP luc ctr inactive
COc1ccc(-c2nc3ccc([N+](=O)[O-])cc3o2)cc1	SENP7 inh 69.0 | SENP8 confirm inactive | SENP6 confirm inactive | SENP7 confirm inactive | Casp3 select inactive | SENP luc ctr inactive
CN(C)c1ccc(-c2ccnc3c2CC(C)(C(=O)NCCc2ccccc2)O3)cc1 (centres undefined)	none (no result: SENP8 block-2, SENP6 block, SENP7 inh, Platelet DG rel)
COCCN(Cc1cc2cc3c(cc2nc1Cl)OCO3)C(=O)c1ccc(C)cc1	none
c1ccc(CC2CCN(C3=Nc4cccc5cccc3c45)CC2)cc1	SENP6 block 73 | SENP8 confirm inactive | SENP6 confirm inactive | SENP7 confirm inactive | Casp3 select inactive | SENP luc ctr inactive
CCc1ccc(C(=O)COC(=O)c2nn(C)c(=O)c3ccccc23)cc1	none
O=C(Cn1ncc(Cl)c(Cl)c1=O)Nc1ccc2c(c1)OCO2	none (no result: Platelet DG rel)
CCCNCc1nnc(-c2ccccc2Cl)o1	none
Cc1ccc(C(=O)NC2(O)C(=O)c3ccccc3C2=O)cc1C	SENP8 block-1 100.0, SENP8 block-2 63.9, SENP6 block 64.4, SENP7 inh 60.5 | SENP8 confirm 70.1 | SENP6 confirm 85.1 | SENP7 confirm 74.3 | Casp3 select inactive | SENP luc ctr inactive
c1ccc(-c2nnc(-c3ccccn3)s2)nc1	SENP8 block-2 83, SENP6 block 90, SENP7 inh 89 | SENP8 confirm 91 | SENP6 confirm 93 | SENP7 confirm 102 | Casp3 select 96 | SENP luc ctr 88
COc1cccc(C(=O)Nc2ccc(F)c(F)c2F)c1	SENP7 inh 51 | SENP8 confirm inactive | SENP6 confirm inactive | SENP7 confirm 77 | Casp3 select 70 | SENP luc ctr 53
CCOC(=O)[C@]12CCC=C1N(CCC1=CCCCC1)C(=O)[C@H](CC(=O)NCc1ccccc1)C2	none (no result: SENP8 block-2, SENP6 block, SENP7 inh, Platelet DG rel)
COC(=O)C1=CN(c2ccc3c(c2)OCO3)C(N)=C(C#N)C1c1cccc(F)c1 (centres undefined)	none (no result: SENP8 block-2, SENP6 block, SENP7 inh, Platelet DG rel)
CCOC(=O)N1CCN(C(=O)c2ccc3c(c2)sc2nc(-c4ccc(OC)cc4)cn23)CC1	none
